Source: PubChem
Many of the other results were omitted from the sample, so hits are more common in it than they were.
T cell modulator: T cell immune modulators affecting CD8 T cell-vesicle binding; response (vesicle binding), % at 7 µM; AID 2052; 2C CD8+ T cell-vesicle binding, flow cytometry; stronger effect = lower value; 0.068% of 330,000 active;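 active = response, share of CD8 T cells binding vesicles, and their 90th percentile fluorescence all below set limits, cut at about 80% in these data, passing the limit was not always enough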;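 note: values below 100% mean blocked vesicle binding to the CD8+ T cells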
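Benchmarks: naked versus QL9-loaded vesicles / Assay system: purified 2C TCR transgenic mouse naive CD8+ T cells / Technique: high-throughput flow cytometry with anti-B7-1 and anti-CD8 staining / Timing: Cell–vesicle co-incubation 1.5 h at 37 °C, staining 20 min on ice / Read-out: percent CD8+ FL2 mean versus row control / Probe or stimulus: QL9-loaded Drosophila micro-vesicles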
N-glyco inh: N-linked glycosylation inhibition | D54 ERlucT glycosylation luciferase reporter, 24 h; percent of 100 nM tunicamycin response | 0.23% of 360,000 active | AID 588692 | reporter increase, % at 12.5 µM;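 active = mean luciferase reporter signal, scaled so untreated is 0 and the glycosylation-blocking control 100, at or above a set limit in every replicate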;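 note: luciferase carries N-glycosylation sites so blocking glycosylation raises the light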
ALR inh: blocks human ALR sulfhydryl oxidase activity | AID 485317 | inhibition, % (concentration not given with the values) | purified ALR, DTT oxidation, H2O2 HRP-luminol luminescence | 3.8% of 290,000 active;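 active = mean replicate inhibition above about 79%, with every replicate also reaching it, limit read from the data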
Target sequence (P55789 whole entry, looked up): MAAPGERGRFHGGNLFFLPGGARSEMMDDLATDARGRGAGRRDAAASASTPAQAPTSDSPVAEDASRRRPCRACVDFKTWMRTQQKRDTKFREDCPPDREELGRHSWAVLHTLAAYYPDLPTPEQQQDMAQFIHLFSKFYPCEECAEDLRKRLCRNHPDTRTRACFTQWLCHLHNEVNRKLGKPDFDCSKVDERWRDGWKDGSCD
Large screens that a line does not name were inactive.

S=c1[nH]nc(-c2cccnc2)n1/N=C/c1cccs1	ALR inh 97.4
C=CCc1cc(/C=N/n2cnnc2)cc(OCC)c1O	none
COc1ccc(C2=NCCn3nc4cc(OC)ccc4c32)cc1	none
CC12CCC(C(=O)N3CCN(c4ccccc4)CC3)(CC1=O)C2(C)C (stereo not drawn)	ALR inh 98.9 (no result: N-glyco inh)
Cc1ccccc1OCC(=O)OCC(=O)NC1CC1	none
COc1cc(/C=N/NC(=O)c2cccc3ccccc23)cc(OC)c1O	none
CCOC(=O)c1ccc(NC(=O)CSCCC(=O)O)cc1	ALR inh 99
Cc1[nH]c2ccccc2c1N=Nc1cccc(C(=O)O)c1	ALR inh 98.1
CCN(CCCNC(=O)C1CCN(S(=O)(=O)CC)CC1)c1ccccc1	ALR inh 98.6
COc1ccc(C2Nc3ccccc3NC3=C2C(=O)CC(C)(C)C3)c(OC)c1OC (stereo not drawn)	ALR inh 98
Cc1cn(CC(=O)N[C@H](C)c2cccc3ccccc23)c(=O)[nH]c1=O	none (no result: T cell modulator, ALR inh)
c1ccc(CNc2ncnc3c2cnn3-c2ccccc2)cc1	N-glyco inh 25.7
Cc1cccc(Cc2c(C)nc3nc(SCC(=O)NCc4ccco4)nn3c2C)c1	ALR inh 77
COc1ccccc1C1CCN(Cc2ccc3ccccc3c2)CC1	none
Cc1onc(-c2ccccc2Cl)c1C(=O)NCc1nnnn1-c1ccc(F)c(F)c1	none (no result: T cell modulator, ALR inh)
O=C(OCc1cccc(C(F)(F)F)c1)c1ccc[nH]c1=O	none (no result: ALR inh)
CCc1ccc(N2CC(C(=O)Nc3cccc(C(=O)NC4CC4)c3)CC2=O)cc1 (stereo not drawn)	none
Cc1ccc(NC(=O)CSCC(=O)Nc2ccccc2C(=O)N2CCCCC2)cc1	none (no result: ALR inh)
COc1cc(C2C3=C(CCCC3=O)Nc3[nH]n(-c4ccccc4)c(=O)c32)ccc1O (stereo not drawn)	ALR inh 100
Cc1ccc(-c2n[nH]c(=S)n2C)cc1	none (no result: T cell modulator, ALR inh)
NC(=O)SCC(=O)Nc1ccccc1C(=O)O	ALR inh 94
COc1ccc(OCc2ccc(/C=N\NC(=O)c3sccc3C)o2)cc1	none
COc1ccc(NC2CCCN(C(=O)CCc3ccccc3F)C2)cc1 (stereo not drawn)	ALR inh 100
Cc1c(C(=O)NCc2ccco2)oc2ccc(Br)cc12	none (no result: T cell modulator, ALR inh)
CCSc1nnc(NC(=O)CSc2sc3c(O)cc(=O)[nH]c3c2C#N)s1	none
COc1ccc(OC)c(CCNC(=O)c2ccc3c(c2)N(Cc2ccc(F)cc2)CCS3)c1	none
CCCNC(=O)c1sc2c(c1C(=O)Nc1ccccn1)CCCC2	none
c1ccc(C2CCC3(CC2)Oc2ccccc2C2CC(c4cccnc4)=NN23)cc1 (stereo not drawn)	none (no result: N-glyco inh)
S=c1[nH]nc(-c2ccco2)n1/N=C/C(Cl)=C/c1ccccc1	ALR inh 97
Cc1ccsc1-c1nc(-c2ccccc2)c(-c2ccccc2)[nH]1	none
COc1ccc(CNc2ncc(-c3ccc(Cl)cc3)n2C)c(OC)c1OC	none
O=C(O)CCCCN1C(=O)/C(=C\c2ccc(OCc3ccccc3)c(OCc3ccccc3)c2)SC1=S	none
CN(C(=O)COC(=O)c1ccccc1C(=O)c1ccccc1)c1ccccc1	none
Cc1cccc(-c2nnc3n2N=C(c2ccccc2)CS3)c1	none
NS(=O)(=O)c1ccc(CCNc2ccn3nc(-c4ccc(OCCN5CCOCC5)cc4)cc3n2)cc1	none (no result: T cell modulator, ALR inh)
O=C(CC1C(=O)NCCN1C(=O)Nc1ccc(F)cc1F)Nc1ccc(F)cc1 (stereo not drawn)	none
Cc1cc(-c2n[nH]c(=S)n2/N=C/C(Cl)=C/c2ccccc2)n[nH]1	ALR inh 96
O=C(CSc1nc2sc3c(c2c(=O)n1-c1ccccc1)CCCC3)NCc1ccco1	none (no result: ALR inh)
Cc1ccc(SCC(=O)OC(C)C(=O)NC2CCCCC2C)c(C)c1 (stereo not drawn)	none (no result: ALR inh)
COc1ccc(CNC(=O)CCSCc2ccccc2Cl)c(OC)c1	none
CC(=O)Nc1ccc(S[C@@H](CCN2CC[C@H](C(C)(C)C)CCC2=O)c2ccccc2)cc1	ALR inh 97
CCc1nc2ccccc2c(=O)n1/N=C/c1ccc(Cl)cc1	none
C=CCn1c(SCC(=O)Nc2ccccc2C)nc(O)cc1=O	ALR inh 91.8
Cc1ccc(NC(=O)CN(c2ccc3c(c2)OCO3)S(=O)(=O)c2c(C)n[nH]c2C)cc1	ALR inh 90
Cc1cc(NS(=O)(=O)c2ccc(NC(=O)Nc3cccc(Cl)c3)cc2)no1	ALR inh 98
CNC(=S)NNC(=O)c1sc2cc(C(F)(F)F)cnc2c1-c1cccnc1	ALR inh 88
CCOC(=O)C1(CC2CCCCO2)CCN(Cc2nc3ccccc3[nH]2)CC1 (stereo not drawn)	none (no result: ALR inh)
CN(C)c1ccc(C=NN2CCCCCC2)cc1	none (no result: T cell modulator, ALR inh)
CC1CCCCN1c1nnc(N)s1 (stereo not drawn)	none
NC(=O)c1ncn([C@@H]2O[C@H](CNC(=O)[C@H](N)CSCc3ccccc3)[C@@H](O)[C@H]2O)n1	none (no result: T cell modulator, ALR inh)
O=C(c1ccccc1F)N1CCN(S(=O)(=O)c2ccc(S(=O)(=O)N3CCCCC3)cc2)CC1	none
O=S1(=O)C[C@@H](O)[C@@H](Nc2ccc(Cl)cc2)C1	ALR inh 98
COc1ccccc1CNC(=O)CCC(=O)N1Cc2cccc(OC)c2Oc2ncccc21	none
CCCn1cnc2cc(NCc3ccccn3)ccc21	none (no result: ALR inh)
O=C(O)COc1cccc(/C=C2/SC(=S)N(Cc3ccccc3)C2=O)c1	none
O=C(O)c1cccc(NC(=S)NC(=O)c2ccc(-c3ccc(Cl)cc3)o2)c1	none
O=C(Nc1ccc(N2CCOCC2)cc1)c1ccncc1	none
CCCCn1c(SCC(=O)N2c3ccccc3CCc3ccccc32)nc2c1c(=O)n(C)c(=O)n2C	none
CC(=O)Nc1ccc(S(=O)(=O)NNC(=O)c2ccc3c(c2)OCO3)cc1	none
CCOc1ccc(NC(=O)CN(C)C(=O)C2CC(=O)N(CCc3ccccc3)C2)cc1OCC (stereo not drawn)	none
COc1ccc(C)cc1NC(=O)c1cc2c(CO)cnc(C)c2oc1=N	ALR inh 86
CC(C(=O)Nc1ccc2c(c1)OCO2)N1CCC(N2CCCCC2)CC1 (stereo not drawn)	none
CN1C(=O)C(C)(C)c2cc(S(=O)(=O)NCC3CCC(C(=O)NCc4ccc(F)cc4)CC3)ccc21 (stereo not drawn)	none
CCCCN(C(=O)c1ccc(NC2CC2)c([N+](=O)[O-])c1)c1c(N)n(CC(C)C)c(=O)[nH]c1=O	none
CN1c2ccccc2C(C)(C)C12C=Nc1c(cc(N3CCOCC3)c3ccccc13)O2 (stereo not drawn)	none (no result: T cell modulator, ALR inh)
COc1ccc(NC2CCCN(C(=O)CCOc3ccccc3)C2)cc1 (stereo not drawn)	ALR inh 99
Cc1ccc(C(=O)N2CCN(c3ccc(NC(=S)NC(=O)Cc4ccccc4)cc3)CC2)cc1	none
Cc1cc(N2CCCC2)ccc1NC(=O)CN1C(=O)NC(C)(c2ccccc2)C1=O (stereo not drawn)	ALR inh 99.0
Cc1cccc(NC(=O)C2CCN(S(=O)(=O)c3cccc4cccnc34)CC2)n1	none
